Test results published in PMC3065953 (Inorganic chemistry, 2011).
Read-outs that look alike come from different tables or passages of the source.

Key:
[1] = Cyclic voltammetry in DMF; assay type: physicochemical; settings: for Ep, V vs. Ag/AgCl (peak reduction potential): DMF, 0.1 M (n-Bu4N)PF6, scan rate 100 mV/s; for reduction peak potential: vs. Ag/AgCl, in DMF
[2] = cited from earlier work; for peak potential: in water / aqueous media; for Ep, V vs. Ag/AgCl (peak reduction potential): value in parentheses, aqueous solution
[3] = tested on: human lung carcinoma (A549) cells; test: MTT cytotoxicity assay in A549 cells; assay type: cell-based; settings: 72-h exposure, mean ± SD of at least three experiments
Procedure, shortened: (§1)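 Cells kept in DMEM/10% FBS/1% penicillin-streptomycin at 37 °C, 5% CO2. Seeded 1500 (A549) or 2500 (MRC-5) cells/well, 24 h, then 72 h in fresh medium with graded Pt concentrations. Pt(IV) complexes diluted from 10–20 mM DMSO stocks, reference Pt(II) drug from 2 mM PBS stock. MTT 0.8 mg/mL, 4 h; formazan dissolved in DMSO/10% pH 10.5 glycine buffer; A570. Viability normalized to Pt-free wells; IC50 extrapolated from curves. ≥3 independent experiments in triplicate.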

[4] = tested on: human normal lung fibroblasts (MRC-5) cells; test: MTT cytotoxicity assay in MRC-5 cells; assay type: cell-based; settings: for cytotoxicity relative to cisplatin / IC50: MRC-5 cells; for IC50: MTT assay, 72-h exposure, mean ± SD of at least three experiments; for factor less cytotoxic in the healthy cells compared to the cancerous cells: MRC-5 vs. A549 IC50
Procedure, shortened: as §1

[5] = Cyclic voltammetry in aqueous solution; assay type: physicochemical; settings: value in parentheses, this work (Figure S3)

SMILES	Ep, V vs. Ag/AgCl (peak reduction potential) [1]	reduction peak potential [1]	peak potential [2]	Ep, V vs. Ag/AgCl (peak reduction potential) [2]	IC50 [3]	cytotoxicity relative to cisplatin [4]	IC50 [4]	factor less cytotoxic in the healthy cells compared to the cancerous cells [4]	Ep, V vs. Ag/AgCl (peak reduction potential) [5]
CC(=O)[O][Pt]([NH2])([NH2])([Cl])([Cl])[O]C(C)=O [Compound 1, c,c,t-[Pt(NH3)2Cl2(O2CCH3)2], reference compound]	−0.72 V	−722 mV	−635 mV	−0.64 V	–	–	–	–	–
[NH2][Pt]([NH2])([Cl])([Cl])([O]C(=O)NC1CCCC1)[O]C(=O)NC1CCCC1 [Compound 5]	−0.85 V	–	–	–	0.6 ± 0.3 µM	more toxic	2.3 ± 0.7 µM	~2	–
[NH2][Pt]([NH2])([Cl])([Cl])([Cl])[Cl] [Compound 3, cis-[Pt(NH3)2Cl4], reference compound]	−0.45 V	−454 mV	−260 mV	−0.26 V	–	–	–	–	–
COc1ccc(NC(=O)[O][Pt]([NH2])([NH2])([Cl])([Cl])[O]C(=O)Nc2ccc(OC)cc2)cc1 [Compound 9]	−0.72 V	–	–	–	5.3 ± 2.5 µM	–	9.3 ± 3.2 µM	–	–
N.N.[Cl][Pt][Cl] [cisplatin, cis-diamminedichloroplatinum(II), reference compound]	–	–	–	–	7 ± 2.6 µM	–	4.3 ± 1.3 µM	–	–
[NH2][Pt]([NH2])([Cl])([Cl])([O]C(=O)C(F)(F)F)[O]C(=O)C(F)(F)F [Compound 2, c,c,t-[Pt(NH3)2Cl2(O2CCF3)2]]	−0.35 V	−345 mV	–	–	–	–	–	–	0.01 V
[NH2][Pt]([NH2])([OH])([OH])([Cl])[Cl] [c,c,t-[Pt(NH3)2Cl2(OH)2]]	–	–	−880 mV	–	–	–	–	–	–
CC(C)(C)NC(=O)[O][Pt]([NH2])([NH2])([Cl])([Cl])[O]C(=O)NC(C)(C)C [Compound 4]	−0.85 V	–	–	–	1 ± 0.3 µM	more toxic	2.8 ± 0.8 µM	~2	–
[NH2][Pt]([NH2])([Cl])([Cl])([O]C(=O)Nc1cccc2ccccc12)[O]C(=O)Nc1cccc2ccccc12 [Compound 11]	−0.63 V	−625 mV	–	–	4.3 ± 1.5 µM	–	4.8 ± 0.3 µM	–	–
